Measurements published in the EternaBench riboswitch data.

Tested on: MS2 coat protein
Assay: apparent Kd, MS2 coat protein; higher = weaker binding; RNA-MaP array; FMN 200 µM where present
In short: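 Apparent Kd: the median of filtered binding-curve fits from single clusters. Designs were transcribed on Illumina sequencing-chip clusters by stalled E. coli RNA polymerase and titrated with SNAP-549-labelled MS2 coat protein from 0.7 or 1.5 nM, doubling to 3 µM, in 100 mM Tris-HCl pH 7.5, 80 mM KCl, 4 mM MgCl2, BSA, DTT, yeast tRNA and Tween-20. Each series ran without and then with constant ligand, and green signal was normalised to red-channel RNA signal and control-cluster median Fmax.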

[1] = designed as: OFF switch for flavin mononucleotide, no ligand
[2] = ligand present: flavin mononucleotide, designed as: OFF switch for flavin mononucleotide
[3] = designed as: ON switch for flavin mononucleotide, no ligand
[4] = ligand present: flavin mononucleotide, designed as: ON switch for flavin mononucleotide

Row | Sequence | apparent Kd [1] [nM] | apparent Kd [2] [nM] | apparent Kd [3] [nM] | apparent Kd [4] [nM]
1 | CCUAGAGAAGGAUAUACAUGAGGAUCACCCAUGUUCCGGCGCACAAUUAUGCGCCAAUGUAGAAGGUCUGGGCA | 23.6 | 26.6 |  | 
2 | UUCAUGUGAGGAUAUGCGGCGCCAGGCGAGCCUGGCACUGAGCAGAAGGCACAUGAGGAUCACCCAUGUGCUCC | 33.5 | 73.5 |  | 
3 | AGUUAAUAUCGAGGAUAUCCUCUGAAACAUGAGGAUCACCCAUGUAGAAUGGGAGAAGGCGAUAUUAACAGCAUGUUACAUGCA |  |  | 111 | 48.6
4 | GUGCGGUAGGAGAAGGACGGAGGCUUCUUUUCAUACAUGAGGAUCACCCAUGUAGGAUAUCCUACCUCACGCGGCCUACUUCUG | 5.22 | 5.06 |  | 
5 | GGUCCAUUAUGAGGAUAUGGCACCUUAUUGGUGCCAGAAGGCAUGUCUAUAGACAUGAGGAUCACCCAUGUAAUAAAUUGGACC |  |  | 494 | 50.5
6 | GUGAAGUGAGGAUAUACGAGAGAGGCUGAACCGGACGAGAAGUAGAAGGCACAUGAGGAUCACCCAUGUACGGG |  | 236 |  | 
7 | UCUCGACAUGAGGAUCACCCAUGUCAGGAUAUUGUGUUUGAGGUUUUUUACCUUUUGACAAGAAGGGAUGUGUG |  | 30.4 |  | 
8 | GGACGACACAUUAACAUGAGGAUCACCCAUGUCUCUUGACAUGAGGAUAUGGAUCCUAAUUGGAUCCAGAAGGCAUGGUCGUCC |  |  | 1130 | 93.5
9 | UUAUUUAGGUAGGAUAUCGAUAUCAAUCCCUAUCGAGAAGGGUCUACAUGAGGAUCACCCAUGUUAGCAUGUUU | 21.2 | 19.2 |  | 
10 | CUGUCGAUAUCAGGAUAUCGUUUACAUACAUGAGGAUCACCCAUGUUGACAUGGAGCAUAAUUUGCGAGAAGGGAUAACGAUAG |  |  | 23.5 | 14.3
11 | GCAUGUAUAUAAGGAUAUGCAUCACUGAGAAAUUUAGUGAGGAAGAUCACAUGAGGAUCACCCAUGUAGAAGGUAUAUACGUGC | 8.23 | 53.2 |  | 
12 | UUUUUUUAAUAGAAGGAGGACUUCAUGAGGAUCACCCAUGUGUUAGUACUUAGGAUAUGUAAUAACAUGAGGAUCACCCAUGUC |  |  | 51.9 | 48.7
13 | CCGGAGACGGGUAGCCUGACAUGAGGAUCACCCAUGUGAUCCAAGGAUAUGGAUCCUAAUUGGAUCCAGAAGGUGGUUGGCUAC |  |  | 376 | 371
14 | UUAUUAUAUGUAGGAUAUGUAUAUUAUUAUUGUGCAGAAGGACAUGAGGAUCACCCAUGUAUAUUAUUAUUAUAUAUUAUAUAU | 21.4 | 17.1 |  | 
15 | CAGUACUGAGGAUAUACAUGAGGAUCACCCAUGUGUUCCAGCUAGGAAACUAGCAAUUGUAGAAGGCAGUACUG | 59.2 | 428 |  | 
16 | GCGUCAGAAUUAAUUGUGACAUACAGAAGGCAAAAGUUAAGAUCAGACAUGAGGAUCACCCAUGUUGAGGAUAUGUAGAGAAUC | 10.4 | 8.72 |  | 
17 | CUUUUGUGAGGAUAUCAGGUGUGCUAGCGUACUGGUACAUCUGAGAAGGCACAUGAGGAUCACCCAUGUUCCUU | 13.4 | 29.2 |  | 
18 | GGGUACAUCGGAGGAUAUCAUGUAAACACAUGAGGAUCACCCAUGUCGAUGGAGACAUCGGAGAUUGAGAAGGCCGAUGUACCG |  |  | 111 | 7.62
19 | GCUGGACAAGGAUAUACAUAACGUGCUUCGGCACGAGAUCUACAUGAGGAUCACCCAUGUAGAAGGUGUCCAGC | 14.8 | 29.2 |  | 
20 | UUUAUUAACAAGAAGGCAUACAUGAGGAUCACCCAUGUUCUACAUGGAUAAUGAGGAUAUUGCUAAUACAUGAGGAUCACCCAU | 50.6 | 53 |  | 
21 | AUAGUCGGGAGAUAAACUCGUGCGGUAGAAGGGUGAUACUGGACAUGAGGAUCACCCAUGUGCACACAGGAUAUGCCCGCGAGC |  |  | 83.6 | 24.3
22 | CUAUGACGAAUAGGAUAUUCGAUCAAAAGGAUAGAAGAAGGGUUACAUGAGGAUCACCCAUGUAUGCACAUGAGGAUCCCUUAG | 193 | 219 |  | 
23 | GGAGCACGCACAGGAUAUCCGGCGGCGCUCGUCGGAGAAGGGUGACAUGAGGAUCACCCAUGUACGUGCAACUCGGUUUGAGAG |  |  | 105 | 49.2
24 | CGCAGUACUUAGGUACUACACAUGAGGAUCACCCAUGUAUCACAGGAUAUGCAUGAUAUAUUCAGGCAGAAGGGUGAUCUUACC |  |  | 54.5 | 130
25 | GAAGGGUAUGAGAAGGCAUAAUUUAUAUUACCACAUGUUUACAUGAGGAUCACCCAUGUUUCCUAUGAGGAUAUCAUACCGAGA | 12.4 | 12.7 |  | 
26 | CGAUCGUGUAGAGGAUAUGUUAUACAUGAGGAUCACCCAUGUGAGGUGGAAAUAUUUAAUUACAUACAGAAGGCUACACGAUCG | 269 | 227 |  | 
27 | AGUUGGCGAGGAUAUACAUGAGGAUCACCCAUGUGAAAUCGAGAAAAAAUAGGGAAAAGUAGAAGGCGCAGACA | 10.3 | 12.1 |  | 
28 | CAUGUGUAAGGAUAUGACAAUGGUAUCUUCGGAUACCAUUGUCAGAAGGUACAUGAGGAUCACCCAUGUAGAUC | 55 | 240 |  | 

Row | Sequence | apparent Kd [1] [nM] | apparent Kd [2] [nM] | apparent Kd [3] [nM] | apparent Kd [4] [nM]
29 | AGGUAGUCAGGAUAUUAUUUUUAGCGGGAUAACGCUGAGGGUGAGAAGGGACAUGAGGAUCACCCAUGUUUUGA | 258 | 191 |  | 
30 | UUCCUCGUUGUGAGGAUAUCGUCCGGGUUUUGUUACGAGAAGGCACAUGAGGAUCACCCAUGUUACUUGAUGUU | 19 | 64 |  | 
31 | UGAUCGAGAGAUCUUAGAUUCUGGUAGGAUAUACAUUAUAGAAGAUAUACAUGAGGAUCACCCAUGUAGAAGGACUAGAGUCUA | 6.73 | 9.72 |  | 
32 | GCCAUCAUAUGAGGAUAUGACACCGAAACGGUGUCAGAAGGCAUGUCGAUAGACAUGAGGAUCACCCAUGUAUAAAUGAUGGCA |  |  | 780 | 118
33 | UUAUGCUUAGAGAAGGUUCAAACUACAUAUUGCGCACAUGAGGAUCACCCAUGUUGGUGAAUAAGAAAGGAUAUUUGACUGUGC | 245 | 171 |  | 
34 | ACAUGAGGAUCACCCAUGUUCACAUAGGAUAUUGAUUAUAUUGGUUUAAGAAUAGUAAUUGACCUCAAGAAGGAUGCCUGAUCU |  |  | 15.3 | 12.2
35 | UUAUUUAUACAAGGAUAUCAAUUAUAUACAAAUCCAACAUGAGGAUCACCCAUGUUUUAUUUUUUUGAGAAGGUGUAUUGUCAG |  |  | 32.8 | 32
36 | CUAGCAGAUGUAGGAUAUGCUCAGGAUAACUGAGCAGAAGGACAUGAGGAUCACCCAUGUAAAGUGUCUCUAAAUAACUGCUAG | 22.9 | 80.5 |  | 
37 | UUUUUUUUGUGAGGAUAUACAACAUGAGGAUCACCCAUGUCAUGUUCAACAUGAGGAUCACCCAUGUAGAAGGCGCUUUUUUUU | 281 | 247 |  | 
38 | AAUUACAUGUAGAAGGUACUUAAUUAAGUGUUGUAAGGAUAUACCAAUUUAUUAGUUUUAAAGAUACAUGAGGAUCACCCAUGU |  |  | 10.6 | 9.2
39 | GGAUCGAAUGUGAGGAUAUACCUAUGGAUACAUAGGUAGAAGGCACAUGAGGAUCACCCAUGUUCCUACGGUCC | 81.7 | 680 |  | 
40 | AAUUUAAGAUGAGGAUAUUGACAUGAGGAUCACCCAUGUAUUUGGGAAUGUUUACUGAAUUCUUACAAGAAGGUAUACGAACUU | 185 | 138 |  | 
41 | UGUCGGUGCAGAGGAUAUUACAUGAGGAUCACCCAUGUAUGAACCAAUAGCUGGAAACAGCAAUGUAAGAAGGCUGCUCCGACA | 11.8 | 168 |  | 
42 | AUACAUGAGGAUCACCCAUGUAAUUAAUUAACUUGUAAGAUCAAGGAUAUCAGCUCGAAUAGAGCUGAGAAGGUGAUCACAUGU |  |  | 179 | 220
43 | AAAUGCCUGUCGAUGCUCGACAUGAGGAUCACCCAUGUAUAGCAGGAUAUGCAGAACUGACUCGUGCAGAAGGGCUAUACCUAC | 17.8 | 37.4 |  | 
44 | UUGUUGUAUGUAGGAUAUGCGUGUUAUUAUUAUGCAGAAGGACAUGAGGAUCACCCAUGUGUAUUAUUAUUAUAUAUUAUAUAU | 21.5 | 19.6 |  | 
45 | GGUGCAUAUGAGAAGGCGAUCAUGAAACAUGAUCGAGGAUAUCAUGUAAACAUGAGGAUCACCCAUGUAUGGGAAAAGUGCAUC |  |  | 85.4 | 10.7
46 | AAUAAACUCACAGGAUAUAGCAGAGGUCGCGUGAACUUACAGACGACGAGGCUAGAAGGGUGACCACAUGAGGAUCACCCAUGU |  |  | 312 | 65.4
47 | GGAUCGAGUGUGAGGAUAUGCUGGUCCUUGGAUCAGCAGAAGGCACAUGAGGAUCACCCAUGUCCAAACGGUCC | 266 | 388 |  | 
48 | AACCUACAUGAGGAUCACCCAUGUAUCUGAGGCACAGGAUAUCGACAGGCAAGACACCUGCGAGAAGGGUGACCUC |  |  | 94 | 39.9
49 | GCCAUCGCAUGAGGAUAUGCUCCCGUUUCGGGAGCAGAAGGCAUGUGAUAACACAUGAGGAUCACCCAUGUAGUUAAGAUGGCA |  |  | 5.31 | 4.45
50 | UGCGGUUGAGGAUAUACGUAGAAAUAGAUUCAUGUAAAACUACAUGAGGAUCACCCAUGUAGAAGGCAAUCGCU | 25.7 | 217 |  | 
51 | UGGUACAUGGGAGGAUAUCAUGUUCUUACAUGAGGAUCACCCAUGUCGAUGGAGACAUCGGAGAUUGAGAAGGCCCAUGUACCU |  |  | 1070 | 54.2
52 | UUAAUGUGAGGAUAUCAAGAGAGAAAGAGUAAUGGUAAAUAUGAGAAGGCACAUGAGGAUCACCCAUGUUCUUC | 15.9 | 15.5 |  | 
53 | CAGUACUGAGGAUAUACAUGAGGAUCACCCAUGUGAACCAGCUAGGAAACUAGCAAAGGUAGAAGGCAGUACUG | 21.3 | 259 |  | 
54 | AACUCGUCAGGAUAUGCGCGCAGUUACUACGCUUCGCAAUUGCAGAAGGGACAUGAGGAUCACCCAUGUAGGUC | 46.9 | 48 |  | 
55 | ACAUGUAAUACAGGAUAUGUUAUACAUUAAUCAAUCAGUUAUUAUGAUUAUACAGAAGGGUAUACAUGAGGAUCACCCAUGUUA | 19.7 | 26.2 |  | 
